# Measured values: paper PMC9302452 (ACS Bio & Med Chem Au, 2022)
# Tests used:
# [1] = tested on: ERRα target genes in HepG2-IR cells; assay: Expression of ERRα and target genes in HepG2-IR cells; assay type: cell-based
# ERγ = assay: Expression of other nuclear hormone receptors: ERγ; assay type: cell-based; settings: Figure S3
# HFD-induced obese mice = assay: HFD-induced obese C57 mice, daily oral treatment for 4 weeks; assay type: in vivo, mouse
# Summary of the method: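 C57 mice were made obese on HFD for 8 weeks; low-fat-diet mice served as controls. They were then gavaged daily for 4 weeks with test compound (10 or 30 mg/kg) or PBS vehicle diluted in 0.5% CMC-Na. Body weight and fasting glucose were tracked during dosing. Mice were fasted overnight and killed, and livers were taken for kit-based CS activity, mtDNA and SYBR qPCR (Gapdh reference); n = 5.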
# ERRβ = assay: Real-time PCR, transcriptional level of ERRβ; assay type: cell-based; settings: 5.0 μM, 24 h incubation
# Summary of the method: (§1)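 mRNA was quantified by real-time PCR with SYBR Premix Ex Taq under optimised conditions. Gene expression was normalised to Gapdh as the reference gene.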
# ERRα = target: T1, ERRα (Homo sapiens, UniProt P11474); assay: Cellular thermal shift assay; assay type: cell-based; settings: HepG2 cells, concentration as low as 1.0 μM
# T1 sequence (P11474 1-423): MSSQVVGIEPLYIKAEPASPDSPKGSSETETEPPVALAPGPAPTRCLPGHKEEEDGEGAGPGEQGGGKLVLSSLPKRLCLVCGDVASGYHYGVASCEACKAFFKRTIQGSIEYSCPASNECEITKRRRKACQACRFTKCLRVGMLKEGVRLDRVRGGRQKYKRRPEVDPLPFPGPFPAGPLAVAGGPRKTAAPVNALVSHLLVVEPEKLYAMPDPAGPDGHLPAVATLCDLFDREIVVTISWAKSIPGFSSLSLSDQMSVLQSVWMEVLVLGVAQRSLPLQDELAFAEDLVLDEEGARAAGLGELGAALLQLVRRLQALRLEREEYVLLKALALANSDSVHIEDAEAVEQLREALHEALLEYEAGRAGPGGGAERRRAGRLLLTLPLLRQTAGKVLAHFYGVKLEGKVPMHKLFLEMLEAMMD
# Summary of the method: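 HepG2 cells grown to ~90% confluence were exposed to DMSO or test compound (1.0 or 5.0 μM in fresh medium) for 4 h at 37 °C, 5% CO2. Cells were harvested, washed, resuspended in PBS, split into seven aliquots and heated at 48–60 °C for 3 min. They were then held 10 min at room temperature and freeze-thawed thrice in liquid nitrogen. Lysates were spun 30 min at 4 °C and soluble ERRα was assessed by SDS-PAGE/western blot.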
# [2] = Tissue distribution after oral administration; assay type: in vivo; settings: male, SD, rat, 30 mg/kg
# Summary of the method: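 Male SD animals received a single oral gavage of test compound at 30 mg/kg in 0.5% CMC-Na. Blood and tissues were collected at 0.25, 0.5, 2 and 4 h, with 3 animals per time point. Heparinised blood was centrifuged and plasma stored at −80 °C. Plasma and tissue concentrations were measured by LC/MS and expressed as tissue-to-plasma ratios.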
# PPARγ = assay: Expression of other nuclear hormone receptors: PPARγ; assay type: cell-based; settings: Figure S3
# HepG2-IR cells [3] = assay: Glucose uptake assay in HepG2-IR cells; assay type: cell-based
# Summary of the method: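 HepG2-IR cells were starved 2 h in serum-free medium, then washed in glucose-free KRPH buffer (HEPES, pH 7.4, 0.2% fatty-acid-free BSA). They were incubated 30 min in KRPH with 5.0 μM test compound, 5 mM D-glucose and 2-deoxy-D-[3H]glucose. After ice-cold PBS washes, cells were lysed in 0.5 M NaOH/0.1% SDS and neutralised with HCl. Uptake was read by liquid scintillation counting.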
# Errα-LKO mice = Errα-LKO mice on HFD treated with compound; assay type: in vivo, mouse; settings: 30 mg/kg body weight
# Summary of the method: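 Liver-specific Errα knockout mice came from crossing Errα-floxed with albumin-Cre mice. They were fed HFD for 8 weeks, then gavaged daily for 4 weeks with test compound (30 mg/kg) or PBS vehicle diluted in 0.5% CMC-Na. For IGTT, overnight-fasted mice received 1.0 g/kg glucose i.p. For ITT, 6 h-fasted mice received 0.5 U/kg human insulin i.p. Tail-vein glucose was read by glucometer. Liver glucose uptake was also measured; n = 5.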
# [4] = tested on: ERRα-targeted genes MCAD, PDK4, ATP5β; assay: Quantitative real-time PCR of ERRα-targeted genes; assay type: cell-based
# Summary of the method: as §1
# [5] = tested on: glucose/insulin-induced HepG2-IR cells; assay: Oil red O lipid accumulation, glucose/insulin-induced HepG2-IR cells; assay type: cell-based; settings: high glucose/high insulin HepG2-IR, 10.0 μM, 48 h
# Summary of the method: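 HepG2 steatosis models were induced two ways. Line 3 used DMEM with 10% FBS and 1% BSA plus palmitic (0.33 mM) and oleic (0.66 mM) acid, final 1.0 mM, for 24 h. Line 4 used high glucose and insulin. Cells received DMSO or 10.0 μM test compound for 48 h; Erra overexpression and shRNA knockdown served as controls. Cells were formaldehyde-fixed, stained with 0.5% oil red O in isopropanol for 30 min with hematoxylin counterstain, and lipid was quantified.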
# ERRγ = assay: Real-time PCR, transcriptional level of ERRγ; assay type: cell-based; settings: 5.0 μM, 24 h incubation
# Summary of the method: as §1
# HepG2-IR cells [6] = assay: Fatty acid oxidation assay in HepG2-IR cells; assay type: cell-based
# Summary of the method: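 Insulin-resistant HepG2 (HepG2-IR) cells were treated with test compound or vehicle for 24 h. They were then incubated 1.5 h at 37 °C with 0.2 mM L-carnitine and 200 μM [14C(U)]palmitate (0.1 μCi/mL), compound still present. Released CO2 was trapped on methylbenzylamine/methanol-soaked paper after acidifying with 6 M HCl. Acid-soluble products in the supernatant were also counted by scintillation. Values were normalised to protein (BCA) from parallel wells.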
# [7] = 10 and 30 mg/kg/day oral, 4 weeks
# [8] = abdominal adipose tissue/plasma
smiles,measurement,setting,value
"COc1ccc2c(=O)n(C)c(-c3ccccc3)nc2c1 [Compound 7, 7-methoxy-3-methyl-2-phenyl quinazolin-4(3H)-one]",Expression of ERRα target genes including Errα,[1],increased by the molecule in a dose-dependent manner
same,Expression of ERγ,ERγ,not obviously affected
same,Body weight,HFD-induced obese mice; [7],did not obviously affect body weight
same,Glucose tolerance (IGTT),HFD-induced obese mice; [7],improved glucose tolerance
same,Insulin resistance (ITT),HFD-induced obese mice; [7],improved glucose tolerance and insulin resistance
same,Fasting glucose levels,"HFD-induced obese mice; 10 and 30 mg/kg/day oral, 4 weeks, vs vehicle",decreased fasting glucose levels
same,Plasma FFA,HFD-induced obese mice; HFD-elevated level,attenuated
same,Plasma TC,HFD-induced obese mice; HFD-elevated level,attenuated
same,Plasma TG,HFD-induced obese mice; HFD-elevated level,attenuated
same,Plasma insulin,HFD-induced obese mice; HFD-elevated level,attenuated
same,"Transcription of Errα and target genes (Pdk4, Atp5β, Pgc1α) in mouse liver",HFD-induced obese mice; both 10 and 30 mg/kg,significantly elevated transcription
same,Expression of FFA oxidation genes Mcad and Cpt1a in liver,HFD-induced obese mice; compound-treated group,obviously enhanced
same,Food intake,HFD-induced obese mice; compound-treated vs PBS-fed mice,similar
same,Serum ALT level,HFD-induced obese mice; daily oral,dampened
same,Serum AST level,HFD-induced obese mice; daily oral,dampened
same,Hepatic steatosis (Oil red O and HE staining),"HFD-induced obese mice; daily oral, both 10 and 30 mg/kg",potently mitigated hepatic steatosis
same,CS activity,HFD-induced obese mice; liver,higher CS activity
same,Copy number of mitochondrial DNA,HFD-induced obese mice; liver,elevated
same,Fatty acid oxidation,HFD-induced obese mice; liver tissue,higher
same,"Protein levels of AOX1, Cytochrome C, SDH, CPT1A","HFD-induced obese mice; liver, western blot",elevated
same,Oxygen consumption,HFD-induced obese mice; metabolic cage,elevated oxygen consumption
same,"Protein levels of ERRα, PDK4, MCAD, ATP5β in liver",HFD-induced obese mice; western blot,significantly increased protein levels
same,Akt signaling pathways in the liver (p-Akt/total Akt),HFD-induced obese mice; western blot of liver tissue,significantly sensitized Akt signaling pathways
same,Effect on transcriptional level of ERRβ,ERRβ,did not display an obvious effect
same,Thermal degradation of ERRα,ERRα,obviously inhibited thermal degradation of ERRα
same,Kp at 0.25 h,[2]; [8],7.4
same,Kp at 0.5 h,[2]; [8],30.1
same,Kp at 2 h,[2]; [8],22.8
same,Kp at 4 h,[2]; [8],235
same,Kp at 0.25 h,[2]; liver/plasma,58.9
same,Kp at 0.5 h,[2]; liver/plasma,39.8
same,Kp at 2 h,[2]; liver/plasma,28.6
same,Kp at 4 h,[2]; liver/plasma,47.4
same,Expression of PPARγ,PPARγ,not obviously affected
same,Glucose uptake,HepG2-IR cells [3],significantly enhanced
same,Effects on systemic and liver insulin resistance in Errα-LKO mice,Errα-LKO mice,almost completely abolished
same,"mRNA levels of ERRα downstream genes (MCAD, PDK4, ATP5β)",[4],dose-dependently elevated mRNA levels
same,Lipid accumulation (oil red O),[5],significantly alleviated lipid accumulation
same,Effect on transcriptional level of ERRγ,ERRγ,did not display an obvious effect
same,Fatty acid oxidation,HepG2-IR cells [6],significantly enhanced
